Screens: PubChem, Broad Institute
Compounds with a hit are over-represented: about 2.2% of the library has one in this group of screens.
DENV2 CPE rescue: protects cells from dengue virus 2 cytopathic effect; DENV2-infected cells, cytopathic effect rescue, plate reader; CPE inhibition, % at 9.99 µM; hit rate 1.7% among 350,000; AID 651640; in the data active = CPE inhibition above about 20%, passing the limit was not always enough; inconclusive = no clear call, values can overlap the other calls; tested in BHK-21 cells;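 note: 0% = median of neutral control wells and 100% = median of positive control wells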
E-sel inducer: E-selectin induction on HUVECs. P16581. HUVEC E-selectin immunofluorescence imaging; normalized: neutral wells 0, TNF-alpha wells 100. activation, % at 7.58 µM. hit rate 0.37% among 260,000;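 active = mean E-selectin-positive cell signal at least 10% of the positive control, reached in at least 60% of replicates, without over 20% cell loss; inconclusive = no rule given, readout overlaps actives, possibly toxicity-flagged; inactive = the rest, including those meeting only one limit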
Target sequence (P16581 whole entry, looked up): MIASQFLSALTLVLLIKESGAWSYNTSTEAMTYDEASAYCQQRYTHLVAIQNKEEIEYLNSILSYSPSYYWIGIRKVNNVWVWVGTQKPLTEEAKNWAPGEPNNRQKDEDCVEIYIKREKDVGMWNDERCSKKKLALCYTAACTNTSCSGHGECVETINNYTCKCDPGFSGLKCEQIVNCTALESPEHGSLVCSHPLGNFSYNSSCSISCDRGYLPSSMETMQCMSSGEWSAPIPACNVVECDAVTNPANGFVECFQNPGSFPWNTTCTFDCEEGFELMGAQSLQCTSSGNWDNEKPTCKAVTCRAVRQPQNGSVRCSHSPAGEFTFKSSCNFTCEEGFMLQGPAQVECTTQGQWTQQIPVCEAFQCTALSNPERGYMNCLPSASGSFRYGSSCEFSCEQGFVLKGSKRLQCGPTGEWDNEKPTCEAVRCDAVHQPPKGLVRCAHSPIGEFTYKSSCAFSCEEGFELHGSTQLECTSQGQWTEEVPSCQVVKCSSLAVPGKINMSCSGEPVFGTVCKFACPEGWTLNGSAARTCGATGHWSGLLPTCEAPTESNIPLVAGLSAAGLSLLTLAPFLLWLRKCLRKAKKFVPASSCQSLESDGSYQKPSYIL
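Material: HUVEC primary endothelial cells; Amount: 3,000 cells per well; Dosing: single concentration; Medium: EGM-2 growth medium on 0.1% gelatin-coated wells; Read-out basis: percent E-selectin-positive cells; Signal: immunofluorescence imaging; Control set: TNF-alpha, DMSO.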
Statin myotox sup: protects C2C12 myotubes from simvastatin toxicity; ATP luminescence, 48 h; scaled: DMSO 0, geranylgeraniol control 100; rescue of ATP level, % at 7.49 µM; AID 602340; hit rate 0.78% among 330,000;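 active = mean ATP rescue above about 67%, or every replicate alone reaching that limit, limit read from the data, passing the limit was not always enough; inconclusive = no clear call, values can overlap the other calls; inactive = mean under the limit and some replicate under it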;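 note: myotubes were challenged with 10 µM simvastatin during compound exposure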
Numbers without * were called inactive; ! = not active in a repeat.

For COc1ccc2[nH]cc(C(=O)CNc3nc(C)cs3)c2c1 the results were Statin myotox sup 125*.
CN1c2ccc(-c3ccc(F)cc3)cc2[C@@H]2[C@@H](CCN2C(=O)Cc2ccccn2)[C@@H]1CO was read as DENV2 CPE rescue inconclusive, E-sel inducer -1 and Statin myotox sup 17.
Screening CC=Cc1ccc2n(c1=O)C[C@@H]1[C@@H](CO)[C@H](C(=O)NCc3ccccc3F)N(S(C)(=O)=O)[C@H]21 (mixture of isomers) returned DENV2 CPE rescue 4, E-sel inducer 0 and Statin myotox sup -19.
C[C@@H]1CCCCO[C@@H](CN(C)S(=O)(=O)c2ccc(F)cc2)[C@@H](C)CN([C@@H](C)CO)C(=O)c2cc(NC(=O)CCCN(C)C)ccc2O1 was read as DENV2 CPE rescue -4 and E-sel inducer 0.
COc1ccc(S(=O)(=O)Nc2ccc3c(c2)C(=O)N([C@@H](C)CO)C[C@H](C)[C@@H](CN(C)C(=O)Cc2ccccc2)OCCCC[C@@H](C)O3)cc1 was read as DENV2 CPE rescue 26* and E-sel inducer 0.
Screening C[C@H](CO)N1C[C@H](C)[C@H](CN(C)S(=O)(=O)c2ccc(F)cc2)Oc2ccc(NC(=O)CCC(F)(F)F)cc2CC1=O returned DENV2 CPE rescue 10, E-sel inducer 1 and Statin myotox sup -18.
Screening C[C@@H]1CN([C@H](C)CO)C(=O)CCCn2nncc2CO[C@H]1CN(C)C(=O)Nc1ccc(C(C)(C)C)cc1 returned DENV2 CPE rescue -1, E-sel inducer 0 and Statin myotox sup 11.
COc1ccc(CN(C)C[C@H]2Oc3ccc(NS(=O)(=O)c4c(C)noc4C)cc3C(=O)N([C@H](C)CO)C[C@H]2C)cc1 was read as DENV2 CPE rescue 29* and E-sel inducer 20.
CCCNC(=O)N1CC2(C1)CN(C(=O)NC(C)C)[C@H](CO)c1c2c2ccc(OC)cc2n1C was read as DENV2 CPE rescue 16 and E-sel inducer 0.
C[C@@H]1CN([C@H](C)CO)C(=O)c2cc(NC(=O)c3ccncc3)ccc2O[C@@H](C)CCCCO[C@H]1CN(C)S(=O)(=O)c1ccccc1 was read as DENV2 CPE rescue -4.
`CC(C)CCNC(=O)c1cn(C)c2ccc(S(=O)(=O)N3CCCC3)cc2c1=O` gave DENV2 CPE rescue -2, E-sel inducer 37* and Statin myotox sup -1.
`CCSCCOC(=O)C1=C(C)NC(=O)NC1c1cc(OC)ccc1OC` (centres undefined) gave Statin myotox sup 99*.
`CN(Cc1ccccc1)C(=O)c1nc[nH]c1C(=O)N1CCN(c2ccccc2)CC1` gave DENV2 CPE rescue -5, E-sel inducer 0 and Statin myotox sup 28.
Cc1ccccc1S(=O)(=O)NCC[C@H]1CC[C@@H](NC(=O)C2CCC2)[C@@H](CO)O1 was read as DENV2 CPE rescue 3, E-sel inducer 0 and Statin myotox sup -3.
Screening COc1ccc2c3c(n(C)c2c1)[C@H](CO)NCC31CN(Cc2ccncc2)C1 returned DENV2 CPE rescue 13 and E-sel inducer 0.
`COc1ccc(NC(=O)Nc2cccc3c2O[C@@H](CN(C)C(=O)Nc2cccc4ccccc24)[C@H](C)CN([C@H](C)CO)C3=O)cc1` gave DENV2 CPE rescue 2, E-sel inducer 0 and Statin myotox sup 98*.
For COc1ccc(CN2C[C@H](C)[C@H](OC)CN(C)C(=O)c3cc(NC(=O)c4nc5ccccc5s4)ccc3OC[C@@H]2C)cc1 the results were DENV2 CPE rescue 22*, E-sel inducer 0 and Statin myotox sup 16.
`OC[C@H]1[C@@H](c2ccc(-c3cncnc3)cc2)[C@@H]2CN(CC3CCOCC3)CCCCN12` gave DENV2 CPE rescue -9, E-sel inducer 0 and Statin myotox sup 24.
For CO[C@H]1CN(C)C(=O)c2cc(NC(=O)Nc3c(C)noc3C)ccc2OC[C@@H](C)NC[C@@H]1C the results were DENV2 CPE rescue -9, E-sel inducer 0 and Statin myotox sup -2.
C[C@H](CO)N1C[C@H](C)[C@H](CN(C)C(=O)c2ccc(F)cc2)Oc2ncc(C#C[C@@H](C)O)cc2C1=O was read as DENV2 CPE rescue 3, E-sel inducer 0 and Statin myotox sup -1.
`COc1cccc(-c2cnc3c(c2)C(=O)N([C@@H](C)CO)C[C@@H](C)[C@H](CN(C)Cc2ccccc2)O3)c1` gave DENV2 CPE rescue 25, E-sel inducer 0 and Statin myotox sup 15.
Screening O=C(O)c1nn(-c2ccccc2)nc1-c1nn(-c2ccccc2)nc1C(=O)O returned Statin myotox sup 136*.
`CC(C)C#Cc1ccc([C@H]2[C@@H](CO)N3C(=O)CN(C(=O)c4ccc5c(c4)OCO5)C[C@H]23)cc1` gave DENV2 CPE rescue 2 and E-sel inducer 0.
For C/C=C/c1ccccc1[C@@H]1[C@@H](C#N)N(C(C)=O)[C@H]1CO the results were DENV2 CPE rescue -2 and E-sel inducer 0.
`O=C(C[C@H]1C[C@@H]2c3cc(NC(=O)Nc4ccccc4F)ccc3O[C@@H]2[C@H](CO)O1)NCC1CC1` gave DENV2 CPE rescue -4, E-sel inducer 0 and Statin myotox sup -4.
For O=C(NCCN1C(=O)S/C(=C\c2ccccc2Cl)C1=O)C1=COCCO1 the results were DENV2 CPE rescue 13, E-sel inducer -2 and Statin myotox sup 10.
Screening CCCCCc1c(O)nc(SCC(=O)NCC2CCCO2)[nH]c1=O (centres undefined) returned Statin myotox sup -4.
`CC(C)(C)c1ccc(C(=O)Nc2ccc3c(c2)C(=O)NC3=O)cc1` gave DENV2 CPE rescue 58*, E-sel inducer 137* and Statin myotox sup -12.
COCC(=O)N[C@H]1CC[C@@H](CC(=O)N2CCCCC2)O[C@H]1CO was read as DENV2 CPE rescue 1, E-sel inducer 0 and Statin myotox sup -9.
Screening O=C(C[C@@H]1C[C@@H]2c3cc(NC(=O)Nc4ccccc4F)ccc3O[C@@H]2[C@H](CO)O1)NCC1CC1 returned DENV2 CPE rescue 68*, E-sel inducer 0 and Statin myotox sup -6.
O=C([C@@H]1[C@@H](CO)[C@@H]2Cn3c(cccc3=O)[C@H]1N2CC1CCCC1)N1CCCCC1 was read as DENV2 CPE rescue 2, E-sel inducer 0 and Statin myotox sup -9.
C/C=C/c1ccc([C@@H]2[C@H](CO)N(Cc3cncnc3)C23CN(C(=O)COC)C3)cc1 was read as DENV2 CPE rescue 22* and E-sel inducer 0.
`C/C(=N\NC(=O)CNc1cccc(Cl)c1C)C1CC1` gave DENV2 CPE rescue -2.
For CCC(=O)Nc1ccc2c(c1)OC[C@@H](C)N(C(C)=O)C[C@H](C)[C@@H](OC)CN(C)C2=O the results were DENV2 CPE rescue -6, E-sel inducer 0 and Statin myotox sup 16.
